Assay results reported in ChEMBL document CHEMBL1136045, “Synthesis, in vitro receptor binding, and in vivo evaluation of fluorescein and carbocyanine peptide-based optical contrast agents” (J Med Chem, 2002).

The compounds below were run against Somatostatin receptor (assay: In vitro binding affinity of [111In]DTPA-[Y3]-octreotate to somatostatin receptor in the rat pancreatic tumor cell line, […]).
Summary of the method: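 Competition binding on CA20948 rat pancreatic cell membranes with the tracer [111In]-DTPA-[Y3]-octreotate and increasing concentrations of unlabeled competitor. Incubation 90 min at room temperature, then filtration and buffer washes. Filter-bound radioactivity was gamma-counted, and IC50 came from a four-parameter curve fit. Specific activity of the radiolabeled peptide was >1400 Ci/mmol.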

IC50 | SMILES
0.6 nM | C[C@@H](O)[C@H](NC(=O)[C@H]1CSSC[C@H](NC(=O)[C@H](N)Cc2ccccc2)C(=O)N[C@@H](Cc2ccc(O)cc2)C(=O)N[C@H](Cc2c[nH]c3ccccc23)C(=O)N[C@@H](CCCCN)C(=O)N[C@H]([C@@H](C)O)C(=O)N1)C(=O)O
0.4 nM | C[C@@H](O)[C@@H](CO)NC(=O)[C@H]1CSSC[C@H](NC(=O)[C@H](N)Cc2ccccc2)C(=O)N[C@@H](Cc2ccc(O)cc2)C(=O)N[C@H](Cc2c[nH]c3ccccc23)C(=O)N[C@@H](CCCCN)C(=O)N[C@H]([C@@H](C)O)C(=O)N1
9.9 nM | C[C@@H](O)[C@H](NC(=O)[C@H]1CSSC[C@H](NC(=O)[C@@H](Cc2ccccc2)/N=C(/S)Nc2ccc3c(c2)C(=O)OC32c3ccc(O)cc3Oc3cc(O)ccc32)C(=O)N[C@@H](Cc2ccc(O)cc2)C(=O)N[C@H](Cc2c[nH]c3ccccc23)C(=O)N[C@@H](CCCCN)C(=O)N[C@H]([C@@H](C)O)C(=O)N1)C(=O)O
10.3 nM | C[C@@H](O)[C@H](NC(=O)[C@H]1CSSC[C@H](NC(=O)[C@@H](Cc2ccccc2)NC(=O)C(CCCC/N=C(\S)Nc2ccc3c(c2)C(=O)OC32c3ccc(O)cc3Oc3cc(O)ccc32)NC(=O)CN(CCN(CCN(CC(=O)O)CC(=O)O)CC(=O)O)CC(=O)O)C(=O)N[C@@H](Cc2ccc(O)cc2)C(=O)N[C@H](Cc2c[nH]c3ccccc23)C(=O)N[C@@H](CCCCN)C(=O)N[C@H]([C@@H](C)O)C(=O)N1)C(=O)O (stereo not given in full)
71.3 nM | C[C@@H](O)[C@H](NC(=O)[C@H]1CSSC[C@H](NC(=O)[C@@H](Cc2ccccc2)NC(=O)C(CCCCNC(=O)CN(CCN(CCN(CC(=O)O)CC(=O)O)CC(=O)O)CC(=O)O)/N=C(\S)Nc2ccc3c(c2)C(=O)OC32c3ccc(O)cc3Oc3cc(O)ccc32)C(=O)N[C@@H](Cc2ccc(O)cc2)C(=O)N[C@H](Cc2c[nH]c3ccccc23)C(=O)N[C@@H](CCCCN)C(=O)N[C@H]([C@@H](C)O)C(=O)N1)C(=O)O (stereo not given in full)
6.4 nM | C[C@@H](O)[C@H](NC(=O)[C@H]1CSSC[C@H](NC(=O)[C@@H](Cc2ccccc2)NC(=O)C(CCCCN)/N=C(\S)Nc2ccc3c(c2)C(=O)OC32c3ccc(O)cc3Oc3cc(O)ccc32)C(=O)N[C@@H](Cc2ccc(O)cc2)C(=O)N[C@H](Cc2c[nH]c3ccccc23)C(=O)N[C@@H](CCCCN)C(=O)N[C@H]([C@@H](C)O)C(=O)N1)C(=O)O (stereo not given in full)

The compounds below were run against Gastrin-releasing peptide receptor (Rattus norvegicus, UniProt P52500) (assay: In vitro binding affinity of [111In]DTPA-[Y4]-bombesin to bombesin receptor in the rat pancreatic acinar cell line, AR42J).
Summary of the method: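 Competition binding on AR42-J rat pancreatic acinar cell membranes (~50 μg/well) with the tracer [111In]-DTPA-[P1,Y4]-bombesin and increasing concentrations of cold competitor. Buffer was 50 mM Tris-HCl pH 7.4, 5 mM MgCl2, 0.2 mg/mL BSA. Incubation 90 min at room temperature, then filtration and washing. Bound radioactivity was gamma-counted, and IC50 came from a four-parameter fit.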

Chain of Gastrin-releasing peptide receptor (P52500 whole entry): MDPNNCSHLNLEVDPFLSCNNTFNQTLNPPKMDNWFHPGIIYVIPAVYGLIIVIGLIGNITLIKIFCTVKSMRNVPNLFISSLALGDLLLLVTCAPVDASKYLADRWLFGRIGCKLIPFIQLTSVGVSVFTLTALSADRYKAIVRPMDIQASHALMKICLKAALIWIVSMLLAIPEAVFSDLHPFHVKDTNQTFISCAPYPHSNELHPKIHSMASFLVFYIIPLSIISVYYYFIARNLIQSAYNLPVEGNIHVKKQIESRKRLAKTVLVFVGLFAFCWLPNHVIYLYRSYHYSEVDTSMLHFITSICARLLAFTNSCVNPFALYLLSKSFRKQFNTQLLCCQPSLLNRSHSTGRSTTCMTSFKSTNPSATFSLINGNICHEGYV

SMILES | IC50
CSCC[C@H](NC(=O)[C@H](CC(C)C)NC(=O)[C@H](Cc1c[nH]cn1)NC(=O)CNC(=O)[C@@H](NC(=O)[C@H](C)NC(=O)[C@H](Cc1c[nH]c2ccccc12)NC(=O)[C@H](CCC(N)=O)NC(=O)[C@H](CC(N)=O)NC(=O)CNC(=O)[C@H](Cc1ccc(O)cc1)NC(=O)[C@H](CCCN=C(N)N)NC(=O)[C@H](CCC(N)=O)NC(=O)[C@@H]1CCCN1C(=O)CN(CCN(CCN(CC(=O)O)CC(=O)O)CC(=O)O)CC(=O)O)C(C)C)C(N)=O | 4.7 nM
CSCC[C@H](NC(=O)[C@H](CC(C)C)NC(=O)[C@H](Cc1c[nH]cn1)NC(=O)CNC(=O)[C@@H](NC(=O)[C@H](C)NC(=O)[C@H](Cc1c[nH]c2ccccc12)NC(=O)[C@H](CCC(N)=O)NC(=O)CNC(=O)[C@H](CO)NC(=O)CNC(=O)[C@@H](N)CCCCNC(=S)Nc1ccc2c(c1)C(=O)OC21c2ccc(O)cc2Oc2cc(O)ccc21)C(C)C)C(N)=O | 9.6 nM
CSCC[C@H](NC(=O)[C@H](CC(C)C)NC(=O)[C@H](Cc1c[nH]cn1)NC(=O)CNC(=O)[C@@H](NC(=O)[C@H](C)NC(=O)[C@H](Cc1c[nH]c2ccccc12)NC(=O)[C@H](CCC(N)=O)NC(=O)[C@H](CCCCN)NC(=S)Nc1ccc2c(c1)C(=O)OC21c2ccc(O)cc2Oc2cc(O)ccc21)C(C)C)C(N)=O | 5.8 nM
CSCC[C@H](NC(=O)[C@H](CC(C)C)NC(=O)[C@H](Cc1c[nH]cn1)NC(=O)CNC(=O)[C@@H](NC(=O)[C@H](C)NC(=O)[C@H](Cc1c[nH]c2ccccc12)NC(=O)[C@H](CCC(N)=O)NC(=O)[C@@H](N)CCCCNC(=O)CN(CCN(CCN(CC(=O)O)CC(=O)O)CC(=O)O)CC(=O)O)C(C)C)C(N)=O | 4.8 nM
CSCC[C@H](NC(=O)[C@H](CC(C)C)NC(=O)[C@H](Cc1c[nH]cn1)NC(=O)CNC(=O)[C@@H](NC(=O)[C@H](C)NC(=O)[C@H](Cc1c[nH]c2ccccc12)NC(=O)[C@H](CCC(N)=O)NC(=O)[C@H](CCCCN)NC(=O)CN(CCN(CCN(CC(=O)O)CC(=O)O)CC(=O)O)CC(=O)O)C(C)C)C(N)=O | 410 nM
CSCC[C@H](NC(=O)[C@H](CC(C)C)NC(=O)[C@H](Cc1c[nH]cn1)NC(=O)CNC(=O)[C@@H](NC(=O)[C@H](C)NC(=O)[C@H](Cc1c[nH]c2ccccc12)NC(=O)[C@H](CCC(N)=O)NC(=S)Nc1ccc2c(c1)C(=O)OC21c2ccc(O)cc2Oc2cc(O)ccc21)C(C)C)C(N)=O | 3.2 nM
CSCC[C@H](NC(=O)[C@H](CC(C)C)NC(=O)[C@H](Cc1c[nH]cn1)NC(=O)CNC(=O)[C@@H](NC(=O)[C@H](C)NC(=O)[C@H](Cc1c[nH]c2ccccc12)NC(=O)[C@H](CCC(N)=O)NC(=O)[C@@H](N)CCCCNC(=S)Nc1ccc2c(c1)C(=O)OC21c2ccc(O)cc2Oc2cc(O)ccc21)C(C)C)C(N)=O | 5.7 nM
CSCC[C@H](NC(=O)[C@H](CC(C)C)NC(=O)[C@H](Cc1c[nH]cn1)NC(=O)CNC(=O)[C@@H](NC(=O)[C@H](C)NC(=O)[C@H](Cc1c[nH]c2ccccc12)NC(=O)[C@H](CCC(N)=O)NC(=O)CNC(=O)[C@H](CO)NC(=O)CNC(=O)[C@@H](N)CCCCN)C(C)C)C(N)=O | 4.8 nM
CSCC[C@H](NC(=O)[C@H](CC(C)C)NC(=O)[C@H](Cc1c[nH]cn1)NC(=O)CNC(=O)[C@@H](NC(=O)[C@H](C)NC(=O)[C@H](Cc1c[nH]c2ccccc12)NC(=O)[C@H](CCC(N)=O)NC(=O)CNC(=O)[C@H](CO)NC(=O)CNC(=O)[C@H](CCCCN)NC(=S)Nc1ccc2c(c1)C(=O)OC21c2ccc(O)cc2Oc2cc(O)ccc21)C(C)C)C(N)=O | 15.6 nM
CSCC[C@H](NC(=O)[C@H](CC(C)C)NC(=O)[C@H](Cc1c[nH]cn1)NC(=O)CNC(=O)[C@@H](NC(=O)[C@H](C)NC(=O)[C@H](Cc1c[nH]c2ccccc12)NC(=O)[C@H](CCC(N)=O)NC(=O)CNC(=O)[C@H](CO)NC(=O)CNC(=S)Nc1ccc2c(c1)C(=O)OC21c2ccc(O)cc2Oc2cc(O)ccc21)C(C)C)C(N)=O | 9.2 nM
CSCC[C@H](NC(=O)[C@H](CC(C)C)NC(=O)[C@H](Cc1cnc[nH]1)NC(=O)CNC(=O)[C@@H](NC(=O)[C@H](C)NC(=O)[C@H](Cc1c[nH]c2ccccc12)NC(=O)[C@@H](N)CCC(N)=O)C(C)C)C(N)=O | 28.3 nM
CSCC[C@H](NC(=O)[C@H](CC(C)C)NC(=O)[C@H](Cc1c[nH]cn1)NC(=O)CNC(=O)[C@@H](NC(=O)[C@H](C)NC(=O)[C@H](Cc1c[nH]c2ccccc12)NC(=O)[C@H](CCC(N)=O)NC(=O)CNC(=O)[C@H](CO)NC(=O)CN)C(C)C)C(N)=O | 7.6 nM
CSCC[C@H](NC(=O)[C@H](CC(C)C)NC(=O)[C@H](Cc1c[nH]cn1)NC(=O)CNC(=O)[C@@H](NC(=O)[C@H](C)NC(=O)[C@H](Cc1c[nH]c2ccccc12)NC(=O)[C@H](CCC(N)=O)NC(=O)[C@@H](N)CCCCN)C(C)C)C(N)=O | 10.5 nM
CSCC[C@H](NC(=O)[C@H](CC(C)C)NC(=O)[C@H](Cc1c[nH]cn1)NC(=O)CNC(=O)[C@@H](NC(=O)[C@H](C)NC(=O)[C@H](Cc1c[nH]c2ccccc12)NC(=O)[C@H](CCC(N)=O)NC(=O)[C@H](CCCCNC(=O)CN(CCN(CCN(CC(=O)O)CC(=O)O)CC(=O)O)CC(=O)O)NC(=O)CN(CCN(CCN(CC(=O)O)CC(=O)O)CC(=O)O)CC(=O)O)C(C)C)C(N)=O | 240 nM
CSCC[C@H](NC(=O)[C@H](CC(C)C)NC(=O)[C@H](Cc1c[nH]cn1)NC(=O)CNC(=O)[C@@H](NC(=O)[C@H](C)NC(=O)[C@H](Cc1c[nH]c2ccccc12)NC(=O)[C@H](CCC(N)=O)NC(=O)[C@H](CCCCNC(=O)CN1CCN(CC(=O)O)CCN(CC(=O)O)CCN(CC(=O)O)CC1)NC(=S)Nc1ccc2c(c1)C(=O)OC21c2ccc(O)cc2Oc2cc(O)ccc21)C(C)C)C(N)=O | 15 nM

The remaining lines, values ahead:

IC50 | SMILES
20.5 nM | CSCC[C@H](NC(=O)[C@H](CC(C)C)NC(=O)[C@H](Cc1c[nH]cn1)NC(=O)CNC(=O)[C@@H](NC(=O)[C@H](C)NC(=O)[C@H](Cc1c[nH]c2ccccc12)NC(=O)[C@H](CCC(N)=O)NC(=O)CNC(=O)[C@H](CO)NC(=O)CNC(=O)[C@H](CCCCNC(=S)Nc1ccc2c(c1)C(=O)OC21c2ccc(O)cc2Oc2cc(O)ccc21)NC(=S)Nc1ccc2c(c1)C(=O)OC21c2ccc(O)cc2Oc2cc(O)ccc21)C(C)C)C(N)=O
20 nM | CSCC[C@H](NC(=O)[C@H](CC(C)C)NC(=O)[C@H](Cc1c[nH]cn1)NC(=O)CNC(=O)[C@@H](NC(=O)[C@H](C)NC(=O)[C@H](Cc1c[nH]c2ccccc12)NC(=O)[C@H](CCC(N)=O)NC(=O)[C@H](CCCCNC(=O)CN(CCN(CCN(CC(=O)O)CC(=O)O)CC(=O)O)CC(=O)O)NC(=S)Nc1ccc2c(c1)C(=O)OC21c2ccc(O)cc2Oc2cc(O)ccc21)C(C)C)C(N)=O
276 nM | CSCC[C@H](NC(=O)[C@H](CC(C)C)NC(=O)[C@H](Cc1c[nH]cn1)NC(=O)CNC(=O)[C@@H](NC(=O)[C@H](C)NC(=O)[C@H](Cc1c[nH]c2ccccc12)NC(=O)[C@H](CCC(N)=O)NC(=O)[C@H](CCCCNC(=S)Nc1ccc2c(c1)C(=O)OC21c2ccc(O)cc2Oc2cc(O)ccc21)NC(=O)CN(CCN(CCN(CC(=O)O)CC(=O)O)CC(=O)O)CC(=O)O)C(C)C)C(N)=O
9.5 nM | CSCC[C@H](NC(=O)[C@H](CC(C)C)NC(=O)[C@H](Cc1c[nH]cn1)NC(=O)CNC(=O)[C@@H](NC(=O)[C@H](C)NC(=O)[C@H](Cc1c[nH]c2ccccc12)NC(=O)[C@H](CCC(N)=O)NC(=O)[C@H](CCCCNC(=S)Nc1ccc2c(c1)C(=O)OC21c2ccc(O)cc2Oc2cc(O)ccc21)NC(=S)Nc1ccc2c(c1)C(=O)OC21c2ccc(O)cc2Oc2cc(O)ccc21)C(C)C)C(N)=O
